Measured values of several laboratories.
Compare with care: the assays were run in different laboratories.
Target: Cholinesterase (BCHE, Homo sapiens, UniProt P06276)
Observed: enzyme activity
Mode: inhibitor

Structure (SMILES)	method	IC50 [nM]
COc1ccc(OC)c(C=NNC(=O)c2cc(-c3cn(C)c4ccccc34)on2)c1	–	> 100000
C#CCN(C)CCCCCCCOc1cccc(CN(C)c2c3c(nc4ccccc24)CCCC3)c1	Ellman	310
COc1ccc(/C=N/n2c(-c3cc([N+](=O)[O-])c[nH]3)n[nH]c2=S)cc1	Ellman	26200
COc1cccc(C=NNC(=O)c2cc(-c3cn(C)c4ccccc34)on2)c1O	–	> 100000
CCN(CC)c1ccc(C=NNC(=O)c2ccc(F)cc2)c(OS(=O)(=O)c2ccc(OC)cc2)c1	Ellman	97.2
CSc1ccc(C=NNC(=O)c2cc(-c3cn(C)c4ccccc34)on2)cc1	–	> 100000
C#CCN(C)CCCOc1cccc(CN(C)c2c3c(nc4ccccc24)CCCC3)c1	Ellman	410
COc1ccc(S(=O)(=O)Oc2ccc(C=NNC(=O)c3ccc(F)cc3)cc2OC)cc1	Ellman	76.4
C#CCN(C)CCCCOCc1ccc(CN(C)c2c3c(nc4ccccc24)CCCC3)cc1	Ellman	1470
O=[N+]([O-])c1c[nH]c(-c2n[nH]c(=S)n2/N=C/c2ccc(F)cc2O)c1	Ellman	7800
Cn1cc(-c2cc(C(=O)NN=Cc3ccccc3Cl)no2)c2ccccc21	–	> 100000
O=[N+]([O-])c1c[nH]c(-c2n[nH]c(=S)n2/N=C/c2ccc(F)cc2)c1	Ellman	9100
C#CCN(C)CCCCCOc1cccc(CN(C)c2c3c(nc4ccccc24)CCCC3)c1	Ellman	330
O=[N+]([O-])c1c[nH]c(-c2n[nH]c(=S)n2/N=C/c2ccc(F)c([N+](=O)[O-])c2)c1	Ellman	16100
Cn1cc(-c2cc(C(=O)NN=Cc3ccccc3)no2)c2ccccc21	–	> 100000
C#CCN(C)CCCCCOCc1ccc(CN(C)c2c3c(nc4ccccc24)CCCC3)cc1	Ellman	610
Cn1cc(-c2cc(C(=O)NN=Cc3ccccc3F)no2)c2ccccc21	–	> 100000
COc1ccc(S(=O)(=O)Oc2ccc(C=NNC(=O)c3ccc(F)cc3)cc2)cc1	Ellman	83.6
C#CCN(C)CCCCCOCc1ccc(CN(C)c2c3c(nc4ccc(C)cc24)CCCC3)cc1	Ellman	1120
O=[N+]([O-])c1c[nH]c(-c2n[nH]c(=S)n2/N=C/c2cc(O)cc(F)c2)c1	Ellman	9600
C#CCN(C)CCCCOCc1ccc(CN(C)c2c3c(nc4ccc(C)cc24)CCCC3)cc1	Ellman	1780
COc1ccc(S(=O)(=O)Oc2ccc3ccccc3c2C=NNC(=O)c2ccc(F)cc2)cc1	Ellman	134
O=[N+]([O-])c1c[nH]c(-c2n[nH]c(=S)n2/N=C/c2ccc(Cl)cc2[N+](=O)[O-])c1	Ellman	16400
